Series [1] deals with Rattus norvegicus. The series can be described thus: Survival of neonatal Wistar rat infected with Candida albicans ATCC 32354 at 10 mg/kg of body weight/day, ip for 4 days beginning 24 hrs before infection. The following applies: route intraperitoneal. The series is classed as functional. In outline:
(§1)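 Wistar pups aged 1-2 days, kept with dams, were immunosuppressed with 0.2 ml 20% intralipid i.p. (two doses on day 1, one each on days 2 and 3). Drug or placebo was given i.p. daily for 4 days from 24 h before infection. Littermates were randomized and infected s.c. on days 2 and 3 with 2 × 10⁸ CFU C. albicans, alone or with 2 × 10⁶ CFU S. epidermidis. Survival was followed daily for 9 days; groups were compared by Fisher exact test.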

The test system of series [2] is Rattus norvegicus. The series can be described thus: Decrease in mortality of neonatal Wistar rat infected with Candida albicans ATCC 32354 and Staphylococcus epidermidis Hay at 10 mg/kg of body weight/day, ip for 4 days beginning 24 hrs before infection. More on the design: scale not given: the % may be the effect or the level left. The following applies: route intraperitoneal. The class given is functional. In outline:
as §1

For series [3], the system named is Staphylococcus epidermidis. As to the kind of experiment: Inhibition of Staphylococcus epidermidis Hay ATCC 55133 at 1 ug/ml by broth microdilution method. The series is classed as functional, organism-based. On the technique in general: Broth dilution looks for growth in wells or tubes with falling amounts of substance.
Series [4] can be described thus: Serum trough levels in Wistar rat pup at 10 mg/kg of body weight/day, ip after 24 hrs by ELISA. The class given is ADME, organism-based. On the set-up: dose 10 mg/kg, route intraperitoneal. The following applies: read-out: Cmin. In outline: (§2)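 Pups received 10 mg/kg/day i.p. for 4 days. Troughs were taken just before the next dose (24, 48, 72 h) and 24 h after the fourth dose (96 h). Blood was collected by cardiac puncture from 12-15 pups per time point, and serum from 3 pups was pooled per sample, giving 4-5 samples. Serum was stored at −70°C and assayed in one batch. The assay was linear from 0.2 to 200 µg/ml.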
In general terms: ELISA stands for enzyme-linked immunosorbent assay.

Series [5] in a line: Serum trough levels in Wistar rat pup at 10 mg/kg of body weight/day, ip after 48 hrs by ELISA. The series is classed as ADME, organism-based. More on the design: dose 10 mg/kg, route intraperitoneal. The following applies: read-out: Cmin. In outline: as §2
A short description of series [6]: Serum trough levels in Wistar rat pup at 10 mg/kg of body weight/day, ip after 96 hrs by ELISA. The following applies: read-out: Cmin. On the set-up: dose 10 mg/kg, route intraperitoneal. The series is classed as ADME, organism-based. In outline:
as §2

In series [7] the test system is Rattus norvegicus. The series can be described thus: Increase in growth of neonatal Wistar rat infected with Candida albicans ATCC 32354 and Staphylococcus epidermidis Hay assessed as weight gain at 10 mg/kg of body weight/day, ip for 4 days beginning 24 hrs before infection relative to control. More on the design: dose 10 mg/kg. The series is classed as functional, organism-based. In outline: (§3)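 In intralipid-immunosuppressed neonatal Wistar pups, littermates were randomized, dosed i.p. daily for 4 days from 24 h pre-infection, and infected s.c. on days 2 and 3 with 2 × 10⁸ CFU C. albicans, with or without 2 × 10⁶ CFU S. epidermidis. Nonedematous weight was recorded daily for 9 days. Slopes of each pup's weight curve were calculated, and group means were compared by one-way ANOVA.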

For series [8], the system named is Rattus norvegicus. The series can be described thus: Decrease in mortality of neonatal Wistar rat infected with Candida albicans ATCC 32354 at 10 mg/kg of body weight/day, ip for 4 days beginning 24 hrs before infection. The series is classed as functional. On the set-up: scale not given: the % may be the effect or the level left. The following applies: route intraperitoneal. In outline:
as §1

For series [9], the system named is Rattus norvegicus. As to the kind of experiment: Increase in growth of neonatal Wistar rat infected with Candida albicans ATCC 32354 assessed as weight gain at 10 mg/kg of body weight/day, ip for 4 days beginning 24 hrs before infection relative to control. The series is classed as functional, organism-based. On the set-up: dose 10 mg/kg. In outline:
as §3

Series [10] is described as follows: Serum trough levels in Wistar rat pup at 10 mg/kg of body weight/day, ip after 72 hrs by ELISA. The series is classed as ADME, organism-based. More on the design: dose 10 mg/kg, route intraperitoneal. The following applies: read-out: Cmin. In outline: as §2
Series [11] has as its system Rattus norvegicus. The series can be described thus: Survival of neonatal Wistar rat infected with Staphylococcus epidermidis Hay and Candida albicans ATCC 32354 at 10 mg/kg of body weight/day, ip for 4 days beginning 24 hrs before infection. The series is classed as functional. The following applies: route intraperitoneal. In outline: as §1
Series [12] deals with Candida albicans. The series can be described thus: Inhibition of Candida albicans ATCC 32354 at 1 ug/ml by broth microdilution method. The class given is functional, organism-based. In outline:
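CLSI M27-A2 broth microdilution. Inoculum was 1-5 × 10³ CFU/ml in RPMI 1640 buffered with MOPS to pH 7. Twofold drug dilutions from 125 to 0.25 µg/ml were tested at 35°C for 48 h, with visual reads at 24 and 48 h. The MIC was the lowest concentration giving a ≥50% decrease in turbidity. Trailing growth at 48 h was counted as susceptible.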

Structures are written as SMILES. The source made the active and inactive calls. The rule behind the calls is not given here.

In the case of `OC(Cn1cncn1)(Cn1cncn1)c1ccc(F)cc1F` [FLUCONAZOLE], the survival at 10 mg/kg is 85.7% in series [1] and 75.6% in series [11]. Further, the figures for the Activity in series [2] and in series [8] were 36% and 30%, respectively. Besides, the outcome in [3] was inactive. The concentration at 24 h in [4] is 1550 ng/mL. Moreover, in series [5], the concentration at 48 h is 2500 ng/mL. The concentration at 96 h in series [6] worked out at 1030 ng/mL. Besides, the result in [7], in series [9] and in series [12] was Active. Also, the concentration at 72 h in [10] was 1510 ng/mL.
